{"source": "ChEMBL document CHEMBL5316316", "about": "“Designing Synthetic, Sulfated Glycosaminoglycan Mimetics That Are Orally Bioavailable and Exhibiting In Vivo Anticancer Activity” (J Med Chem, 2023)", "key": {"[1]": {"assay": "Toxicity in NCR nude mouse xenografted with human HT-29 cells assessed as change in body weight at 100 mg/kg, po", "assay_type": "organism-based", "details": "in vivo"}, "[2]": {"system": "Plasma", "assay": "Anticoagulant activity in human plasma assessed as prolongation of activated partial thromboplastin time by measuring concentration required to double APTT incubated for 4 mins by coagulometer analysis", "assay_type": "functional, cell-free", "outline": "(§1)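 Pooled normal citrated human plasma (90 μL) mixed with 10 μL compound and 100 μL prewarmed ellagic acid APTT reagent, incubated 4 min at 37 °C, then recalcified with 100 μL prewarmed 25 mM CaCl2. Clot time read on a fibrometer (one-stage recalcification). Water blank gave the baseline. Concentration doubling APTT came from a quadratic trend-line fit.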"}, "[3]": {"assay": "Toxicity in NCR nude mouse xenografted with human HT-29 cells assessed as change in body weight at 50 mg/kg, ip in presence 5-fluorouracil and oxaliplatin", "assay_type": "organism-based", "details": "in vivo"}, "[4]": {"system": "HT-29", "assay": "Antitumor activity against human HT-29 cells xenografted in NCR nude mouse assessed as decrease in proportion of CSC at 100 mg/kg, po administered 5 times a week for 3 weeks by flow cytometry analysis"}, "[5]": {"assay": "Toxicity in NCR nude mouse xenografted with human HT-29 cells assessed as bleeding at 100 mg/kg, po", "assay_type": "organism-based", "details": "in vivo"}, "[6]": {"assay": "Ex-vivo growth inhibition of mouse intestinal organoids measured for 5 to 7 days by phase contrast microscopic analysis", "assay_type": "toxicity, Intestine", "details": "time 5-7 day", "outline": "(§2)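 Intestinal pieces (2–4 cm) were taken from treated xenograft mice and chelated and dissociated into crypts. About 200–500 crypts were embedded in Matrigel under mouse IntestiCult medium at 37 °C, 5% CO2. Organoids were counted by phase contrast after 5–7 days.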"}, "[7]": {"system": "HT-29", "assay": "Antitumor activity against human HT-29 cells xenografted in NCR nude mouse assessed as reduction in BMI-1 expression level at 50 mg/kg, ip in presence of 5-fluorouracil and oxaliplatin of by Western blot analysis", "assay_type": "functional, organism-based", "outline": "(§3)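 Bulk HT-29 cells (1 × 10^6) were grown as subcutaneous xenografts in NCr nude mice and given FUOX (25 mg/kg FU + 2 mg/kg OX IP weekly for 3 weeks). Mice were then randomized (n = 4/arm) to 50 mg/kg IP three times/week (8 doses), alone or with FUOX. Tumor lysates (n = 2/group) were Western blotted for DCAMLK1 and BMI-1.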"}, "[8]": {"system": "Plasma", "assay": "Anticoagulant activity in pooled human plasma assessed as prolongation of activated partial thromboplastin time incubated for 4 mins by coagulometer analysis", "assay_type": "functional, cell-free", "outline": "as §1"}, "[9]": {"system": "HT-29", "assay": "Antitumor activity against human CD133/CXCR4-induced HT-29 cells xenografted in NCR nude mouse assessed as spheroid formation at 100 mg/kg, po administered 5 times a week for 3 weeks by phase contrast microscopic analysis", "assay_type": "functional, organism-based", "outline": "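Xenografts (Dual Hi HT-29, FUOX-pretreated, 100 mg/kg oral 5×/week for 3 weeks) were digested with collagenase IV and filtered at 70 μm. Cells were plated serially as 1°–3° spheroids on low-adhesion plates in stem cell medium with EGF and FGF. Spheroids of 50–150 μm were counted by phase contrast. At least three replicates.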"}, "[10]": {"system": "HT-29", "assay": "Antitumor activity against human HT-29 cells xenografted in NCR nude mouse assessed as spheroid formation at 50 mg/kg, ip", "assay_type": "functional, organism-based", "outline": "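Bulk HT-29 xenografts in NCr nude mice were FUOX-pretreated, then given 50 mg/kg IP three times/week (8 doses), alone or with FUOX. Collagenase-digested tumor cells were serially cultured as 1°–4° spheroids in stem cell medium with EGF/FGF. Spheroids of 50–150 μm were counted by phase contrast, in at least three replicates.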"}, "[11]": {"assay": "Cytotoxicity against human HT-29 cells assessed as inhibition of spheroid growth", "details": "HT-29 cell spheroids"}, "[12]": {"system": "HT-29", "assay": "Antitumor activity against CD133/CXCR4-induced human HT-29 cells xenografted in NCR nude mouse assessed as reduction in tumor growth at 100 mg/kg, po administered 5 times a week for 3 weeks", "assay_type": "functional, organism-based", "outline": "(§4)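 Dual Hi (CD133+/CXCR4+) HT-29 cells, FACS-sorted, injected subcutaneously at 1 × 10^5 into NCr nude mice. Mice were then randomized to vehicle or 100 mg/kg oral gavage 5 times/week for 3 weeks. Tumor volume was measured by caliper three times weekly.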"}, "[13]": {"assay": "Ex-vivo growth inhibition of mouse intestinal organoids at 100 mg/kg, po measured for 5 to 7 days by phase contrast microscopic analysis", "details": "in vivo"}, "[14]": {"system": "HT-29", "assay": "Cytotoxicity against human HT-29 cells assessed as reduction in cell viability at 100 uM incubated for 60 to 72 hrs by MTT assay", "assay_type": "toxicity, cell-based", "details": "ht-29, 100 µM, time 60-72 hrs", "outline": "(§5)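 HT-29 monolayer cells were seeded at about 2.5 × 10^3 per well in DMEM:F12 with 10% FBS and incubated overnight at 37 °C, 5% CO2. Compound was added for 60–72 h. MTT (5 mg/mL in PBS) was added for 2–3 h, crystals were dissolved in DMSO and absorbance read at 590 nm. Results are percent of vehicle control, at least three replicates.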"}, "[15]": {"system": "HT-29", "assay": "Antitumor activity against human HT-29 cells xenografted in NCR nude mouse assessed as reduction in tumor growth at 100 mg/kg, po administered 5 times a week for 3 weeks relative to control", "assay_type": "functional", "parameters": "scale not given: the % may be the effect or the level left", "outline": "as §4"}, "[16]": {"assay": "Ex-vivo growth inhibition of mouse intestinal organoids measured for 5 to 7 days in presence of 5-fluorouracil and oxaliplatin by phase contrast microscopic analysis", "assay_type": "toxicity, Intestine", "details": "time 5-7 day", "outline": "as §2"}, "[17]": {"system": "HT-29", "assay": "Antitumor activity against human HT-29 cells xenografted in NCR nude mouse assessed as reduction in DCAMKL1 expression level at 50 mg/kg, ip in presence of 5-fluorouracil and oxaliplatin of by Western blot analysis", "assay_type": "functional, organism-based", "outline": "as §3"}, "[18]": {"system": "HT-29", "assay": "Antitumor activity against human HT-29 cells xenografted in NCR nude mouse assessed as reduction in tumor volume at 25 mg/kg, ip administered for 3 weeks in presence of oxaliplatin by vernier caliper method", "assay_type": "functional, organism-based", "outline": "(§6)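 HT-29 cells (1×10^6 bulk, or 1×10^5 FACS-sorted CD133+/CXCR4+) injected subcutaneously into NCr nude mice. Once tumors were palpable (>50 mm3), 5-fluorouracil 25 mg/kg plus oxaliplatin 2 mg/kg given IP weekly for 3 weeks, then mice randomized for further treatment. Tumor volume by Vernier caliper three times weekly. Ex vivo xenograft cells were digested with collagenase IV and assessed for 1°–4° spheroids (50–150 μm) and for Dual Hi/LGR5+ cells by flow cytometry.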"}, "[19]": {"system": "HT-29", "assay": "Antitumor activity against human HT-29 cells xenografted in NCR nude mouse assessed as increase in number of spheroids at 25 mg/kg, ip administered for 3 weeks in presence of oxaliplatin", "assay_type": "functional, organism-based", "outline": "as §6"}, "[20]": {"system": "HT-29", "assay": "Antitumor activity against human HT-29 cells xenografted in NCR nude mouse assessed as spheroid formation at 25 mg/kg, ip administered for 3 weeks in presence of oxaliplatin", "assay_type": "functional, organism-based", "outline": "as §6"}, "[21]": {"system": "HT-29", "assay": "Antitumor activity against human HT-29 cells xenografted in NCR nude mouse assessed as increase in proportion of CSC at 25 mg/kg, ip administered for 3 weeks in presence of oxaliplatin by flow cytometry analysis (reference value: 11.37 %)", "assay_type": "functional", "outline": "as §6"}, "[22]": {"system": "HT-29", "assay": "Cytotoxicity against human HT-29 cells assessed as reduction in cell viability at 400 uM incubated for 60 to 72 hrs by MTT assay", "assay_type": "toxicity, cell-based", "details": "ht-29, 400 µM, time 60-72 hrs", "outline": "as §5"}, "[23]": {"system": "HT-29", "assay": "Antitumor activity against human HT-29 cells xenografted in NCR nude mouse assessed as decrease in BMI-1 expression at 100 mg/kg, ip administered 3 times a week for 4.6 weeks by Western blot analysis", "assay_type": "functional, organism-based", "outline": "(§7)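 Mice were randomized to 100 mg/kg IP three times/week for 4.6 weeks (14 doses). Tumors (n = 2/group) were dissociated and analysed by Western blot for LGR5, DCAMLK1 and BMI-1, and by flow cytometry for CD133+/CXCR4+ cells.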"}, "[24]": {"system": "HT-29", "assay": "Antitumor activity against human HT-29 cells xenografted in NCR nude mouse assessed as decrease in LGR5 expression at 100 mg/kg, ip administered 3 times a week for 4.6 weeks by Western blot analysis", "assay_type": "functional, organism-based", "outline": "as §7"}, "[25]": {"system": "HT-29", "assay": "Antitumor activity against human HT-29 cells xenografted in NCR nude mouse assessed as decrease in DCAMKL1 expression at 100 mg/kg, ip administered 3 times a week for 4.6 weeks by Western blot analysis", "assay_type": "functional, organism-based", "outline": "as §7"}, "[26]": {"system": "HT-29", "assay": "Cytotoxicity against human HT-29 cells assessed as reduction in cell viability incubated for 60 to 72 hrs by MTT assay", "assay_type": "toxicity, cell-based", "details": "time 60-72 hrs", "outline": "as §5"}}, "note": "pIC50: −log10 of the molar value. The source made the active and inactive calls. The calls are words filed in the database; no cut-off is given here."}
{"smiles": "CC(C)CCC[C@@H](C)[C@H]1CC[C@H]2[C@@H]3CC=C4C[C@@H](OCCOc5cc(-c6oc7cc(OS(=O)(=O)[O-])cc(OCCCOc8cc(OS(=O)(=O)[O-])cc9oc(-c%10ccc(OS(=O)(=O)[O-])c(OS(=O)(=O)[O-])c%10)c(OS(=O)(=O)[O-])c(=O)c89)c7c(=O)c6OS(=O)(=O)[O-])ccc5OS(=O)(=O)[O-])CC[C@]4(C)[C@H]3CC[C@]12C.[Na+].[Na+].[Na+].[Na+].[Na+].[Na+].[Na+]", "values": [{"measurement": "Activity", "setting": "[1]", "result": "Non-Toxic"}, {"measurement": "Activity", "setting": "[2]", "result": "Active"}, {"measurement": "Activity", "setting": "[3]", "result": "Non-Toxic"}, {"measurement": "Activity", "setting": "[4]", "result": "Active"}, {"measurement": "Activity", "setting": "[5]", "result": "Non-Toxic"}, {"measurement": "Activity", "setting": "[6]", "result": "Non-Toxic"}, {"measurement": "Activity", "setting": "[7]", "result": "Active"}, {"measurement": "Activity", "setting": "[8]", "result": "Dose-Dependent Effect"}, {"measurement": "Activity", "setting": "[9]", "result": "Active"}, {"measurement": "Activity", "setting": "[10]", "result": "Active"}, {"measurement": "pIC50", "setting": "[11]", "result": 5.26}, {"measurement": "Activity", "setting": "[12]", "result": "Active"}, {"measurement": "Activity", "setting": "[13]", "result": "Non-Toxic"}, {"measurement": "Activity", "setting": "[14]", "result": "Toxic"}, {"measurement": "Activity", "setting": "[15]", "result": "~70", "unit": "%"}, {"measurement": "Activity", "setting": "[16]", "result": "Non-Toxic"}, {"measurement": "Activity", "setting": "[17]", "result": "Active"}]}
{"smiles": "O=c1[nH]cc(F)c(=O)[nH]1", "note": "[FLUOROURACIL]", "values": [{"measurement": "Activity", "setting": "[18]", "result": "Active"}, {"measurement": "Activity", "setting": "[19]", "result": "Active"}, {"measurement": "Activity", "setting": "[20]", "result": "Active"}, {"measurement": "Activity", "setting": "[21]", "result": 26.4, "unit": "%"}]}
{"smiles": "CC(C)CCC[C@@H](C)[C@H]1CC[C@H]2[C@@H]3CC=C4C[C@@H](OCCCCCOc5cc(-c6oc7cc(OS(=O)(=O)[O-])cc(OCCCOc8cc(OS(=O)(=O)[O-])cc9oc(-c%10ccc(OS(=O)(=O)[O-])c(OS(=O)(=O)[O-])c%10)c(OS(=O)(=O)[O-])c(=O)c89)c7c(=O)c6OS(=O)(=O)[O-])ccc5OS(=O)(=O)[O-])CC[C@]4(C)[C@H]3CC[C@]12C.[Na+].[Na+].[Na+].[Na+].[Na+].[Na+].[Na+]", "values": [{"measurement": "Activity", "setting": "[2]", "result": "Active"}, {"measurement": "Activity", "setting": "[22]", "result": "Toxic"}, {"measurement": "Activity", "setting": "[23]", "result": "Active"}, {"measurement": "Activity", "setting": "[8]", "result": "Dose-Dependent Effect"}, {"measurement": "pIC50", "setting": "[11]", "result": 4.94}, {"measurement": "Activity", "setting": "[24]", "result": "Active"}, {"measurement": "Activity", "setting": "[25]", "result": "Active"}]}
{"smiles": "O=c1cc(-c2ccc(OS(=O)(=O)[O-])cc2)oc2cc(OS(=O)(=O)[O-])cc(OCC3CCC(COc4cc(OS(=O)(=O)[O-])cc5oc(-c6ccc(OS(=O)(=O)[O-])cc6)cc(=O)c45)CC3)c12.[Na+].[Na+].[Na+].[Na+]", "note": "(stereo not given)", "values": [{"measurement": "pIC50", "setting": "[11]", "result": 4.34}, {"measurement": "Activity", "setting": "[26]", "result": "Non-Toxic"}]}
